In the library only some 2.7% were active in any assay of this set; here they are far more common.
GSTO1 counter: blocks human GSTO1 in RBBP9 counter-screen | P78417 | recombinant GSTO1, activity-based probe fluorescence polarization | inhibition, % at 5.96 µM | 300,000 compounds, 1.1% hits | AID 1974;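 active means inhibition above the campaign mean inhibition plus 3 SD, cut at about 35% in these data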;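 further: 0% = GSTO1-1 with DMSO and 100% = wells lacking GSTO1-1 enzyme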
Target sequence (P78417 whole entry, looked up): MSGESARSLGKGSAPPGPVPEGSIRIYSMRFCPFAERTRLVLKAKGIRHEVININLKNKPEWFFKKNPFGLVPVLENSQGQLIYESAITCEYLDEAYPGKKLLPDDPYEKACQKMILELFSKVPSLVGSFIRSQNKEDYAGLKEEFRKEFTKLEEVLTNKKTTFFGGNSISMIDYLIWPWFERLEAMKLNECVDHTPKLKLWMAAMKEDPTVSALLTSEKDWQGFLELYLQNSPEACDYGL
RBBP9 inh: inhibitors of human serine hydrolase RBBP9; O75884; recombinant RBBP9, FP-Rh probe fluorescence polarization; inhibition, % at 7.94 µM; 220,000 compounds, 0.2% hits; AID 1515;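 active means inhibition above the campaign mean of all tested compounds plus 3 SD, cut at about 14% in these data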;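 further: plate controls were DMSO wells with RBBP9 for no effect and wells lacking RBBP9 protein for full effect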
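System: RBBP9 protein | Quantity: 2.5 µM RBBP9 dispensing solution, before mixing | Reagent: FP-Rh probe, 375 nM dispensing solution | Timing: Enzyme-compound preincubation 30 min, then probe labeling 45 min, 25 °C | Measured by: Fluorescence polarization | Read-out: % inhibition | Replication: One well per compound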
SIAE inh: human SIAE inhibition, primary screen; AID 1053197; 370,000 compounds, 0.69% hits; Q9HAT2; SIAE FP-Rh probe binding, fluorescence polarization; inhibition, % at 9.66 µM;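 active means inhibition above a cutoff: mean of compounds within the control limits plus 3 SD of those, cut at about 17% in these data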;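 further: 0% = plate median of compound wells and 100% = probe without SIAE protein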
PAD4 inh: inhibitors of human PAD4. Q9UM07. inhibition, % at 6.36 µM. AID 485272. 330,000 compounds, 0.41% hits. recombinant PAD4, RCA probe fluorescence polarization;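 active means percent inhibition above a cutoff equal to the mean of all tested compounds plus 3 SD, cut at about 15% in these data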;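 further: 0% = PAD4 with RCA probe and DMSO and 100% = probe without PAD4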
PRMT1 FP inh: blocks human protein arginine methyltransferase 1 | Q99873 | recombinant PRMT1, activity-based probe fluorescence polarization | inhibition, % at 2.79 µM | 370,000 compounds, 1.3% hits;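 active means inhibition above about 21% made by adding two undisclosed values, limit read from the data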
Target sequence (Q99873 whole entry, looked up): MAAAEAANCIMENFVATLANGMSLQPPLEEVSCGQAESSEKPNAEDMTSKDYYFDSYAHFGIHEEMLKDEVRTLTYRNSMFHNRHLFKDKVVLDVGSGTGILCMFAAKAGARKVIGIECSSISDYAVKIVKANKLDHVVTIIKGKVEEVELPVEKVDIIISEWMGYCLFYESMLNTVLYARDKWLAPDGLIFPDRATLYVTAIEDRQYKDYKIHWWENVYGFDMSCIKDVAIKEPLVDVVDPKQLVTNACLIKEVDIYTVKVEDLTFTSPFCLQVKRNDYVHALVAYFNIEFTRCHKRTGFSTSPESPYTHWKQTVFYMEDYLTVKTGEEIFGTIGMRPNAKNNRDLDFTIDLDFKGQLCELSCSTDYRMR
RBBP9 inh conf: human RBBP9 inhibition, confirmation. shares compounds with RBBP9 inh. recombinant RBBP9, FP-Rh probe fluorescence polarization. inhibition, % at 7.94 µM. 410 compounds, 36% hits. AID 1537;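 active means inhibition above the hit cutoff derived for the primary screen, cut at about 15% in these data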;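 further: 0% = RBBP9 with DMSO and 100% = wells lacking RBBP9 protein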
GSTO1 inh conf: GSTO1 (human) inhibition, confirmation; inhibition, % at 5.96 µM; recombinant GSTO1, probe fluorescence polarization; 2,400 compounds, 54% hits; shares compounds with GSTO1 counter;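 active means inhibition above the primary screen's cutoff, its mean inhibition plus 3 SD, cut at about 35% in these data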;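 further: loss of polarization as inhibitors block binding of rhodamine sulfonate ester activity probe; 0% = GSTO1 with DMSO and 100% = wells lacking GSTO1 enzyme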
PAD4 FP conf: PAD4 (human) inhibition, confirmed; shares compounds with PAD4 inh; recombinant PAD4, RCA probe fluorescence polarization; inhibition, % at 6.36 µM; 1,200 compounds, 28% hits; AID 488796;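 active means mean inhibition across replicates above the hit cutoff set by the earlier primary screen, cut at about 15% in these data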;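 further: inhibitors block active-site labeling by the probe so polarization falls; 0% = PAD4 with probe and DMSO and 100% = probe without PAD4 enzyme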
PRMT1 inh conf: PRMT1 (human) inhibition, FP confirmation; shares compounds with PRMT1 FP inh; recombinant His-PRMT1, activity-based probe fluorescence polarization; inhibition, % at 2.79 µM; 3,300 compounds, 42% hits;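 active means mean inhibition across replicates above the hit cutoff derived for the earlier primary screen, cut at about 22% in these data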
SIAE confirm: confirmation of human SIAE inhibitors; 2,300 compounds, 13% hits; SIAE FP-Rh activity-based probe, fluorescence polarization; shares compounds with SIAE inh; AID 1117263; inhibition, % at 9.66 µM;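 active means mean inhibition of the replicates above the hit cutoff set in the primary screen, cut at about 17% in these data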;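 further: 0% = SIAE with DMSO and probe and 100% = probe without SIAE; inhibitors lower polarization as more probe stays unbound to SIAE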
* marks the source's active call; other numbers are inactive results; · = no result shown; ! = a repeat was not active.

SMILES	GSTO1 counter	RBBP9 inh	SIAE inh	PAD4 inh	PRMT1 FP inh	RBBP9 inh conf	SIAE confirm	others
Cc1ccc(NC(=O)CSc2nnc(C)n2-c2ccccc2)cc1	-0.6	-1.6	4.2	-4.4	-0.7	·	·
O=C(NCCc1ccccc1)c1coc(=O)c(Br)c1	·	·	2.2	·	-3.1	·	·
Oc1ccc(O)c(/C(=N/Nc2ccccc2)c2ccccc2)c1	39.8*	·	·	-15.2	·	·	·	GSTO1 inh conf=5.7
Cc1cc(NC(=O)CSc2nccn2-c2ccc(Cl)cc2)no1	10.3	-2.5	-1.2	0.9	0.1	·	·
Cc1cc(O)ccc1N=Cc1c(C(F)(F)F)[nH][nH]c1=O	94.1*	39.4*	73.2*	97.6*	25.4*	13.7	3.2	PAD4 FP conf=1.6
CCN(CC)c1ccc(NC(=O)c2ccc3c(c2)c(C)c(C)n3C)cc1	7.0	30.0*	9.6	-0.5	4.0	28.1*	·
COc1ccc2[nH]c3c(NCCC4=CCCCC4)ncnc3c2c1	·	14.7*	49.6*	·	-4.3	29.9*	45.0*
CCNC(=O)C1(C)CCCN(C(=O)c2sc(-c3ccccc3)nc2C)C1 (centres undefined)	·	·	0.6	·	4.4	·	·
N#C/C(=C\c1cccnc1)C(=O)Nc1ccc(C(=O)O)cc1	-2.2	-9.7	-3.5	-5.4	-2.8	·	·
O=C1C(CSCc2ccccc2)NC(=S)N1c1ccccc1 (centres undefined)	6.9	29.9*	100.2*	-2.9	26.6*	19.6*	-82.5	PRMT1 inh conf=67.8*
CC1(C)Cc2c(c(N3CCOCC3)nc3sc(C(=O)Nc4cccc(Cl)c4)c(N)c23)CO1	2.6	·	-0.5	2.3	8.2	·	·
O=Nc1c(O)[nH]c2ccc(Cl)cc12	3.6	14.8*	28.3*	-3.7	5.4	29.1*	24.6*
CC(C(=O)NC1CCCCCC1)N(c1ccccc1)S(C)(=O)=O (centres undefined)	7.1	-0.7	-4.7	1.2	-4.3	·	·
COc1ccc(-c2cc(=O)oc3c(O)c(O)ccc23)cc1	57.8*	·	-0.8	7.0	8.7	·	·	GSTO1 inh conf=18.8
COc1ccc(NC(=S)Nc2cccc(C(C)=O)c2)cc1OC	3.0	6.5	10.7	-8.3	9.8	·	·
CCCc1cc(=O)n2[nH]c(-c3ccccc3)cc2n1	-19.7	-7.0	2.5	-1.5	-2.7	·	·
Cc1ccccc1N=Cc1ccc[nH]1	·	·	0.4	·	-2.9	·	·
COc1ccc(-c2cc(=O)oc3cc(OC(C)C(=O)O)ccc23)cc1 (centres undefined)	6.2	-2.7	3.8	-4.1	-1.7	·	·
COc1ccc(O)c(C=Nc2cc(NC(C)=O)c(Cl)cc2Cl)c1	-4.8	15.2*	17.5*	1.7	-0.8	3.6	0.7
CCN1CCN(CC(=O)c2ccc(C)cc2)CC1	-0.5	·	6.7	0.7	-0.1	·	·
Cc1c2cc(O)c(=O)cc-2oc2cc(O)c(O)cc12	95.9*	43.4*!	56.1*	64.8*	67.5*	83.3*	103.7*	GSTO1 inh conf=106.9*;PRMT1 inh conf=136.8*
COc1ccc([C@H]2C=C(C(=O)O)O[C@@H](OCCCCO)C2)cc1	-3.5	·	13.3	-4.3	-3.8	·	·
COCc1nc(-c2cc(Br)ccc2OC)no1	-6.5	-4.1	0.5	-2.1	0.0	·	·
COc1ccccc1N1CCN(C(=O)CCNC(=O)Cn2ccc3ccccc3c2=O)CC1	4.3	·	1.1	1.8	2.3	·	·
COc1ccc(-n2nnc3c(=O)n(C/C=C/c4ccccc4)cnc32)cc1	-1.1	15.2*	20.6*	-3.2	-2.1	9.9	-3.4
SMILES	GSTO1 counter	RBBP9 inh	SIAE inh	PAD4 inh	PRMT1 FP inh	RBBP9 inh conf	SIAE confirm	others
COC(=O)COc1ccc2c(=O)c(-c3ccccc3OC)coc2c1	-0.6	19.1*	-2.8	-0.1	0.9	6.6	·
O=C(CC1Nc2cccc3cccc(c23)NC1=O)Nc1ccccc1 (centres undefined)	37.6*	16.1*	23.2*	25.2*	9.8	11.6	3.5	GSTO1 inh conf=19.6;PAD4 FP conf=3.5
c1coc(-c2nc(-c3ccco3)c(-c3ccco3)nc2-c2ccco2)c1	79.9*	25.9*	28.9*	44.6*	78.0*	18.6*	9.4	GSTO1 inh conf=36.7*;PRMT1 inh conf=15.0
O=C(/C=N/O)Nc1ccc2sc3ccccc3c2c1	-18.6	53.2*	61.4*	-0.6	-2.6	71.9*	49.6*
O=C1C2CC=CCC2C(=O)N1Cc1ccccc1 (centres undefined)	6.8	18.8*	2.6	-5.2	-6.8	8.9	·
Cc1c(NS(=O)(=O)c2cc(C(=O)NCc3cccnc3)cc(Cl)c2Cl)c(=O)n(-c2ccccc2)n1C	-6.6	·	0.7	0.0	-1.6	·	·
O=C(C(=NNc1ccccc1)c1ccccc1)c1ccccc1	·	·	-1.6	·	-0.6	·	·
COc1ccc(/C=C2/C(=O)N(c3ccccc3)N=C2C)cc1Br	58.4*	·	5.1	42.8*	3.9	·	·	GSTO1 inh conf=19.4
CCOc1ccc(S(=O)(=O)N(C(=O)c2ccco2)c2cc3sc(=O)oc3c3ccccc23)cc1	37.2*	30.3*	17.9*	11.7	93.1*	5.4	-1.6
COc1ccccc1NC(=O)c1cc2cc(Br)ccc2cc1O	-8.6	18.8*	42.7*	-5.1	1.2	29.9*	-2.8
O=C(Nc1ccc(Cl)cn1)c1ccc(COc2ccccc2Br)o1	62.9*	-3.4	-9.1	1.2	-3.1	·	·	GSTO1 inh conf=3.0
Cc1cccc2c(N=O)c(O)[nH]c12	-5.2	24.4*	45.5*	-8.5	-1.2	52.5*	42.5*
CC(=O)Nc1ccc(-c2csc(N/N=C(/C)c3ccccc3)n2)cc1	-2.7	-3.5	10.7	-0.7	19.4	·	·
COc1ccc(S(=O)(=O)N(C(=O)c2ccco2)c2cc3sc(=O)oc3c3ccccc23)cc1	63.8*	28.9*	-52.8	9.0	94.3*	9.0	·	GSTO1 inh conf=18.7
CCCC(=O)N(Cc1cc(=O)[nH]c2ccccc12)c1ccccc1OC	-4.3	·	0.1	-6.5	1.8	·	·
CCC(=O)Oc1ccc(C/C(=N\O)c2ccc(O)cc2O)o1	24.6	30.6*	36.8*	3.4	9.4	51.8*	28.2*
Cc1ccc(C)c(S(=O)(=O)Nc2ccc(O)c(C(=O)O)c2)c1	3.4	6.8	-2.4	0.3	0.6	·	·
COCCNC(=O)C1CCCN(C(=O)c2csc3ccccc23)CC1 (centres undefined)	·	·	-0.9	·	0.1	·	·
Nc1ncnc2c1ncn2[C@@H]1O[C@H](C(=O)N[C@@H](CCc2ccccc2)C(=O)N2CCN(C(=O)N3CCCCC3)CC2)[C@@H](O)[C@H]1O	·	·	2.2	·	0.3	·	·
Cc1ccsc1/C=C1/SC(N2CC(C)OC(C)C2)=NC1=O (centres undefined)	-5.2	-8.2	-3.9	1.3	1.3	·	·
CS(=O)(=O)c1ccc2nc(N)sc2c1	0.8	-5.6	-2.3	-1.5	-0.4	·	·
COc1ccc(N2C(=O)CSC23C(=O)N2c4c(cccc43)C(C)=CC2(C)C)cc1 (centres undefined)	-11.3	-1.1	2.5	11.2	5.3	·	·

Compound activity from PubChem BioAssay.
